This assay has as its target Phosphatidylinositol 4,5-bisphosphate 3-kinase catalytic subunit beta isoform (Homo sapiens) (UniProt P42338). Kind of assay: Inhibition of N-terminal histidine-tagged recombinant human full length PI3Kbeta expressed in baculovirus infected Sf9 insect cells upto 20 uM preincubated for 15 mins followed by addition of cold ATP/gamma32P-ATP measured after 15 mins. The method, boiled down:
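PI3Kβ 0.6 nM final; inhibitor preincubated 15 min, reaction 15 min. Final: 50 mM HEPES pH 7.5, 100 mM NaCl, 0.03% CHAPS, 10 mM MgCl2, 1 mM EGTA, 2 mM DTT, 80 µM PIP2 (PIP2:DOPS:DOPC), 500 ng/µL BSA, 2% DMSO, 10 µM ATP, 2 uCi γ32P-ATP; membrane capture, phosphorimaging.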

Inhibition data for two compounds are collected here from ChEMBL document CHEMBL3784974, “Design and Structural Characterization of Potent and Selective Inhibitors of Phosphatidylinositol 4 Kinase IIIβ” (J Med Chem, 2016).

SMILES strings stand for the structures. A value given as a limit tells only on which side of the number the result lay.

Phosphatidylinositol 4,5-bisphosphate 3-kinase catalytic subunit beta isoform (Homo sapiens), sequence (P42338 whole entry, looked up, canonical isoform): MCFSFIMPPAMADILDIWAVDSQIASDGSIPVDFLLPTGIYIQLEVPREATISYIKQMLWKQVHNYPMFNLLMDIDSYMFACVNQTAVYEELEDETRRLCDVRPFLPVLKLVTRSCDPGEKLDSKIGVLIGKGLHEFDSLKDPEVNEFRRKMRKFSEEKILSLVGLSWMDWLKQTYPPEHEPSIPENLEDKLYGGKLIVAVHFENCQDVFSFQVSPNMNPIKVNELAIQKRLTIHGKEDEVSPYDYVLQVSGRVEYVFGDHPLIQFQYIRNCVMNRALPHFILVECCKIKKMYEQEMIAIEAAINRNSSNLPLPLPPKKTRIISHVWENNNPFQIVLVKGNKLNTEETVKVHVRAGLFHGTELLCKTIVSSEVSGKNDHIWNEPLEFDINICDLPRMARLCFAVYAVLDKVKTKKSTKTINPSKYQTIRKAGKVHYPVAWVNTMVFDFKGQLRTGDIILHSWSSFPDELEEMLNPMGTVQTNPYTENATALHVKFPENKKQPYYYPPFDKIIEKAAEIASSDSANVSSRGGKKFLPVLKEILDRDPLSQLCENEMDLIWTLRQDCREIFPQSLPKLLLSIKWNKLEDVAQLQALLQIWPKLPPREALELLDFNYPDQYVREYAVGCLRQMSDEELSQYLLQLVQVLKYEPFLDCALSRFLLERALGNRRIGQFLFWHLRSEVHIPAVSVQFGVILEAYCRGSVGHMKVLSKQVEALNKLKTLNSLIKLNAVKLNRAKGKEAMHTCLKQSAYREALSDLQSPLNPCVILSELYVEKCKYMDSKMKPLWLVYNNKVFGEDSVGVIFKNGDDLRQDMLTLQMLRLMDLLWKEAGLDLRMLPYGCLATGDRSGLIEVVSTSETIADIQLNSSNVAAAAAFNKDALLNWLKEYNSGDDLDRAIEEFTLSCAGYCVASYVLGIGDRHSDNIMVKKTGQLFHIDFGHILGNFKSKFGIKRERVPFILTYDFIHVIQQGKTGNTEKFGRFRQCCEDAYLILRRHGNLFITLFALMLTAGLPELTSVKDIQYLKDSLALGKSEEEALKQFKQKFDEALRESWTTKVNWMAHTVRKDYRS

What is called inhibition is how much of the control response was suppressed. As for `COc1ccc(-c2sc(NC(=O)C3CCCC3)nc2C)cc1S(=O)(=O)Nc1ccc(O)cc1`, the inhibition is below 50%.
Under `COc1ccc(-c2sc(NC(=O)C(C)(C)C)nc2C)cc1S(=O)(=O)Nc1ccc(O)cc1` stands below 20%.
